In publication PMC11638873 (Molecular Therapy, 2024):
“And” between values parts separate entries of the source, which are not always exact repeats. Identical values can stand only once.

Columns and labels:
[1] = assay type: in vivo, mouse; conditions: 60 mg/kg daily oral
In short: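 Homozygous G542X mice were dosed orally once daily from P21 for 15 days. Controls were 3 WT and 3 mutant mice given water. Afterwards, isolated tissues from each group were stained with hematoxylin and eosin to check for tissue damage.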

[2] = tested on: premature termination codons (PTCs) / natural termination codons (NTCs); conditions: cited from earlier work
[3] = Biodistribution study after single oral dose in wild-type C57BL/6 mice; assay type: in vivo, mouse; conditions: 60 mg/kg single oral dose
[4] = tested on: human liver microsomes (CYP, UGT); assay: In vitro metabolism on human liver microsomes; assay type: in vitro ADME; conditions: for glucuronate metabolite detection after HLM incubation: with cofactors for UGT activity
In short: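 Test compound (1 mM) incubated at 37 °C with pooled HLMs from 50 donors of both sexes (20 mg protein/mL). Buffer was 100 mM potassium phosphate or 100 mM Tris-HCl, pH 7.4, each with 20 mM NADPH. Reactions stopped with acetonitrile at 0, 5, 30 and 60 min; supernatant analysed by HPLC-MS. % remaining vs 0 min; mean ± SEM; one-way ANOVA vs time 0.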

[5] = cited from earlier work
[6] = tested on: CFTR (G542X nonsense mutation); assay type: in vivo, mouse; conditions: 60 mg/kg daily oral, 15 days
In short: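 G542X homozygous mice (n = 5, genotyped by allele-specific PCR) gavaged daily from P21 for 15 days; 3 WT and 3 mutant mice given water as vehicle. Lung RNA (20–25 mg tissue) for real-time RT-PCR. Lung protein (40 mg tissue, RIPA plus 1% protease inhibitors, Bradford) for western blot, normalized to tubulin and negative control. Triplicate per mouse; mean ± SEM; two-way ANOVA vs untreated mutant.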

Question: With `CC(=O)Nc1noc(C)n1` [NV848, N-(5-methyl-1,2,4-oxadiazol-3-yl)acetamide] as the compound, how does the “tissue damage after chronic administration (H&E staining)” value ([1]; 15 days) read?
Answer: no signs of tissue damage

Question: What about the “tolerability of oral treatment for 2 weeks” value ([1]; CFTR G542X/G542X mice) of the same compound?
Answer: well tolerated in mice and did not cause toxicity

Question: What about the “specificity for PTCs” value [2] of the same compound?
Answer: specificity for PTCs without interfering with NTCs

Question: What about the “last detection in lungs” value [3] of the same compound?
Answer: 2 h

Question: And the “concentration in kidneys (individual mice)” value ([3]; 45 min, found in two mice)?
Answer: 145 ng/g and 794 ng/g

Question: What about the concentration in pancreas ([3]; 45 min to 2 h) of the same compound?
Answer: stable concentrations from 45 min to 2 h

Question: And the average plasma concentration ([3]; 24 h)?
Answer: 0.06 g/mL

Question: And the “metabolic stability in HLM compared to PTC124” value ([4]; CYP, UGT and other liver microsome enzymes)?
Answer: higher metabolic stability compared to PTC124

Question: What about the “consumption after HLM incubation” value ([4]; after 60 min, CYP-DPBS condition) of the same compound?
Answer: 14.62%

Question: What about the “consumption after HLM incubation” value ([4]; after 60 min, CYP-Tris condition) of the same compound?
Answer: 5.27%

Question: And the “consumption after HLM incubation” value ([4]; after 60 min, CYP/UGT-DPBS condition)?
Answer: 5.65%

Question: What about the “consumption after HLM incubation” value ([4]; after 60 min, CYP/UGT-Tris condition) of the same compound?
Answer: 13.04%

Question: And the “glucuronate metabolite detection after HLM incubation” value [4]?
Answer: no glucuronate metabolites were detected

Question: What about the tolerability in vivo [5] of the same compound?
Answer: good tolerability in vivo

Question: And the “lung CFTR mRNA expression (real-time RT-PCR)” value ([6]; CFTR G542X/G542X mice, vs untreated mutant)?
Answer: increase in CFTR mRNA expression

Question: And the “CFTR detection in lung sections (IHC), apical membranes of pulmonary ducts” value ([6]; mouse M2)?
Answer: intensity similar to CFTR^WT

Question: Which results are given for `O=C(O)c1cccc(-c2noc(-c3ccccc3F)n2)c1` [PTC124, reference compound]?
Answer: metabolic consumption after HLM incubation ([4]; after 60 min, HLM condition not specified): 46.25%; glucuronate metabolite detection after HLM incubation [4]: glucuronate derivative was the primary metabolite detected
